TRPC4 PAM – TRPC4 (mouse) allosteric potentiation. Q9QUQ5. HEK293 TRPC4beta/mu-opioid, DAMGO EC20, Fluo-4 Ca2+ flux; active compounds read high. B-score at 10 µM. actives 0.42% (n = 310,000);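 active = B-score of calcium response area above 5 SD of library B-scores, with initial fluorescence ratio within 5 SD of library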
Target sequence (Q9QUQ5 whole entry, looked up): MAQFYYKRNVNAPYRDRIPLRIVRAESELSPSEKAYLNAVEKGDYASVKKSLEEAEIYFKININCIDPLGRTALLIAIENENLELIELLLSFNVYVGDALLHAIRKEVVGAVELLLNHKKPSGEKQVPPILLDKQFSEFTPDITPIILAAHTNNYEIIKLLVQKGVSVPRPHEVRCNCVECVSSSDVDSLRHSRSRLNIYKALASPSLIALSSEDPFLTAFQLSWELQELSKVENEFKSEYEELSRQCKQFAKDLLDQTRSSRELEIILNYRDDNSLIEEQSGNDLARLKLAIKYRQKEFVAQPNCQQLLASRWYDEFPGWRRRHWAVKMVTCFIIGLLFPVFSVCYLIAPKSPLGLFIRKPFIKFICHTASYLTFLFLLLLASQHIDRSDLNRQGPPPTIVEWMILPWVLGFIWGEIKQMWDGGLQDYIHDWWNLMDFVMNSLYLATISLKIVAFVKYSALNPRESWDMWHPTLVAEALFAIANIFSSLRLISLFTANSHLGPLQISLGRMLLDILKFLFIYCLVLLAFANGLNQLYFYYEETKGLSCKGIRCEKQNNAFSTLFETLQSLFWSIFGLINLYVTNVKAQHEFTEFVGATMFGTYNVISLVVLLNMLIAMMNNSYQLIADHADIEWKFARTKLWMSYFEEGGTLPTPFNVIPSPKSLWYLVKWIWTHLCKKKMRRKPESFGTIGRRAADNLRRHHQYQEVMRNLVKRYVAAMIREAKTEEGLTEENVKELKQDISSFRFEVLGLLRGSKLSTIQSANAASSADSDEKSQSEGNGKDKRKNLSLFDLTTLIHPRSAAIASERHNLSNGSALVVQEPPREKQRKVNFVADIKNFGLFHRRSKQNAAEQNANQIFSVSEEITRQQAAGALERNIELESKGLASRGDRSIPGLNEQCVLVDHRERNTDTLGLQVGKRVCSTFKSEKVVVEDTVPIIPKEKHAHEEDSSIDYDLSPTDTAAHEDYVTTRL
TRPC4 act – opens the mouse TRPC4 cation channel | HEK293 TRPC4beta/mu-opioid, Fluo4 calcium fluorescence; active compounds read high | actives 0.49% (n = 310,000) | AID 2237 | Q9QUQ5 | B-score at 10 µM;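 active = B-score above 5 SD of library B-scores, and initial fluorescence ratio not above library mean plus 5 SD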;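 also: positive B-score marks a calcium rise read as TRPC4 activation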
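System – HEK293 cells stably co-expressing mouse TRPC4beta and mu-opioid receptor · Signal – Fluo4 calcium-sensitive dye fluorescence, kinetic, 1 Hz baseline · Benchmarks – buffer (low) and maximal DAMGO (high) · Read-out – B score of integrated fluorescence ratio per well · Incubation – dye loading 45 min room temperature, 110 s kinetic read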
TRPC6 activator – activates the mouse TRPC6 cation channel; HEK293-TRPC6 membrane potential dye fluorescence; active compounds read high; B-score at 10 µM; actives 0.13% (n = 310,000);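 active = B-score of the integrated fluorescence ratio above library mean plus 3 SD, and starting fluorescence ratio within library mean plus 5 SD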;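 also: higher score means more depolarization so channel activation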
TRPC6 inh – inhibitors of mouse TRPC6 channel; actives 1.1% (n = 310,000); Q61143; B-score at 10 µM; HEK293-TRPC6, membrane potential dye, ACh-evoked depolarization; active compounds read low;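 active = B-score under library mean minus 3 SD, initial fluorescence not abnormally high, positive integrated signal ratio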;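 also: B-score derived from integrated fluorescence ratio over the kinetic read; more negative B-score means stronger inhibition of depolarization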
TRPC4 inh – blocks the mouse TRPC4 cation channel; Q9QUQ5; HEK293 TRPC4beta/mu-opioid, DAMGO-evoked Fluo4 calcium flux; active compounds read low; B-score at 10 µM; actives 0.39% (n = 300,000); AID 2247;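 active = B-score over 3 SD under the library average, no early fluorescence shift, positive overall ratio signal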
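Signal: kinetic Fluo4 fluorescence imaging of calcium influx. Material: stable TRPC4beta/mu-opioid receptor HEK293 cells. Probe or stimulus: DAMGO in two steps, submaximal then maximal.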
Hits are given with their value. This is a sample that favours compounds with a hit; in the whole collection about 2.3% have one here.

How did COC(=O)N/N=C(\C)c1ccc(-n2ccnc2)cc1 do in these assays?
TRPC4 PAM: inactive; TRPC4 act: inactive; TRPC6 activator: inactive; TRPC6 inh: inactive; TRPC4 inh: inactive

How did OC1(c2ccc(F)cc2)CN(c2ccccc2)C2=[N+]1CCS2 (stereo not drawn) do in these assays?
TRPC4 PAM: inactive; TRPC4 act: inactive; TRPC6 activator: inactive; TRPC6 inh: inactive; TRPC4 inh: -6

What do the screens show for `Brc1ccc(OCc2ccccc2)c(CNCc2ccncc2)c1`?
TRPC4 PAM: inactive; TRPC4 act: inactive; TRPC6 activator: inactive; TRPC6 inh: inactive; TRPC4 inh: -5

Results for COc1cc(NC(=O)c2cc(CC(C)C)on2)c(OC)cc1Cl ?
TRPC4 PAM: 10; TRPC4 act: inactive; TRPC6 activator: inactive; TRPC6 inh: inactive; TRPC4 inh: inactive

How did Cc1ccc2c(c1)N(C(=O)CCC(=O)NCc1cccc(Cl)c1)CC(C)O2 (stereo not drawn) do in these assays?
TRPC4 PAM: inactive; TRPC4 act: inactive; TRPC6 activator: inactive; TRPC6 inh: inactive; TRPC4 inh: -7

What do the screens show for `CN1CCN(c2ncnc3scc(-c4ccccc4Cl)c23)CC1`?
TRPC4 PAM: inactive; TRPC4 act: inactive; TRPC6 activator: inactive; TRPC6 inh: inactive; TRPC4 inh: inactive

What do the screens show for `COC(=O)CSc1nnc(-c2sc3cc(OC)ccc3c2Cl)n1C`?
TRPC4 PAM: inactive; TRPC4 act: inactive; TRPC6 activator: inactive; TRPC6 inh: inactive; TRPC4 inh: -6

How did CCN1CCN(c2ccc(S(=O)(=O)N3CCCCC3)cc2NC(=O)Cc2ccc(Cl)c(Cl)c2)CC1 do in these assays?
TRPC4 PAM: inactive; TRPC4 act: 43; TRPC6 activator: inactive; TRPC6 inh: inactive; TRPC4 inh: inactive

What do the screens show for `O=C(c1ccc(Cl)cc1Cl)N1CCN(c2ccc(N3CCOCC3)nn2)CC1`?
TRPC4 PAM: inactive; TRPC4 act: inactive; TRPC6 activator: inactive; TRPC6 inh: inactive; TRPC4 inh: inactive

How did CC(=O)c1ccc(C(=O)N2CCCC(CO)(Cc3ccccc3C)C2)s1 (stereo not drawn) do in these assays?
TRPC4 PAM: inactive; TRPC4 act: inactive; TRPC6 activator: inactive; TRPC6 inh: inactive; TRPC4 inh: inactive

How did COc1ccc(CCNC(=O)Cn2cnc3c(cnn3C(C)(C)C)c2=O)cc1OC do in these assays?
TRPC4 PAM: 26; TRPC4 act: inactive; TRPC6 activator: inactive; TRPC6 inh: inactive; TRPC4 inh: inactive

How did COc1cc(/C=N/NC(=O)CC#N)ccc1Oc1nc(Cl)ncc1F do in these assays?
TRPC4 PAM: inactive; TRPC4 act: inactive; TRPC6 activator: inactive; TRPC6 inh: inactive; TRPC4 inh: inactive

What do the screens show for `CC(C)[C@@H]1CC[C@@H](C)c2c(-c3ccccc3)n[nH]c21`?
TRPC4 PAM: 10; TRPC4 act: inactive; TRPC6 activator: inactive; TRPC6 inh: inactive; TRPC4 inh: inactive

What do the screens show for `COc1cccc(N=Nc2c(N)[nH][nH]c2=O)c1`?
TRPC4 PAM: 14; TRPC4 act: inactive; TRPC6 activator: inactive; TRPC6 inh: inactive; TRPC4 inh: inactive

How did CCCc1cc(C(=O)Nc2cc(OC)c(Cl)cc2OC)no1 do in these assays?
TRPC4 PAM: inactive; TRPC4 act: inactive; TRPC6 activator: inactive; TRPC6 inh: inactive; TRPC4 inh: inactive

How did CC1(C(=O)OCc2cc(=O)n3cc(Br)ccc3n2)CC1(Cl)Cl (stereo not drawn) do in these assays?
TRPC4 PAM: 15; TRPC4 act: inactive; TRPC6 activator: inactive; TRPC6 inh: inactive; TRPC4 inh: inactive

How did CC(C)Cn1c(-c2csc(C(C)C)c2)n[nH]c1=S do in these assays?
TRPC4 PAM: 13; TRPC4 act: inactive; TRPC6 activator: inactive; TRPC6 inh: inactive; TRPC4 inh: inactive

How did O=c1[nH][nH]c(-c2ccccc2)c1C=Nc1ccc(F)cc1F do in these assays?
TRPC4 PAM: 79; TRPC4 act: inactive; TRPC6 activator: inactive; TRPC6 inh: inactive; TRPC4 inh: inactive

What do the screens show for `CCn1cc(C(=O)Nc2sc(C)c(C)c2C(=O)OC)cn1`?
TRPC4 PAM: inactive; TRPC4 act: inactive; TRPC6 activator: inactive; TRPC6 inh: inactive; TRPC4 inh: inactive

Results for COc1cccc(NC(=O)CCC(=O)N2CC(C)Oc3ccc(C)cc32)c1 (stereo not drawn) ?
TRPC4 PAM: inactive; TRPC4 act: inactive; TRPC6 activator: inactive; TRPC6 inh: inactive; TRPC4 inh: -7

What do the screens show for `Cc1cnc(C(=O)OCc2ccc(Br)cc2)cn1`?
TRPC4 PAM: inactive; TRPC4 act: inactive; TRPC6 activator: inactive; TRPC6 inh: inactive; TRPC4 inh: inactive

What do the screens show for `COc1ccc(CC(=O)N2CCN(c3ccccc3)CC2)cc1`?
TRPC4 PAM: inactive; TRPC4 act: inactive; TRPC6 activator: inactive; TRPC6 inh: inactive; TRPC4 inh: inactive

How did Cc1ccc(CN2CCNC(=O)C2CC(=O)N(C)C2CCOCC2)cc1 (stereo not drawn) do in these assays?
TRPC4 PAM: inactive; TRPC4 act: inactive; TRPC6 activator: inactive; TRPC6 inh: inactive; TRPC4 inh: inactive

How did O=C(NCc1ccccn1)c1ccc(OC2CCN(Cc3ccc(F)cc3F)CC2)cc1 do in these assays?
TRPC4 PAM: inactive; TRPC4 act: inactive; TRPC6 activator: inactive; TRPC6 inh: inactive; TRPC4 inh: inactive

How did O=C(CN1C2=NCCN2c2ccccc21)c1ccc2c(c1)OCO2 do in these assays?
TRPC4 PAM: inactive; TRPC4 act: inactive; TRPC6 activator: inactive; TRPC6 inh: inactive; TRPC4 inh: inactive

Results for Cc1ccccc1OCCCc1c(C)n[nH]c1C ?
TRPC4 PAM: inactive; TRPC4 act: inactive; TRPC6 activator: inactive; TRPC6 inh: inactive

What do the screens show for `CCOc1ccc(CSC(=N)N)cc1[N+](=O)[O-]`?
TRPC4 PAM: inactive; TRPC4 act: 77; TRPC6 activator: inactive; TRPC6 inh: inactive; TRPC4 inh: inactive

What do the screens show for `O=[N+]([O-])c1ccc(C2(O)CN(c3ccccc3)C3=[N+]2CCS3)cc1` (stereo not drawn)?
TRPC4 PAM: inactive; TRPC4 act: 87; TRPC6 activator: inactive; TRPC6 inh: inactive; TRPC4 inh: -7

How did COCC(C)NC(=O)C(C)N1c2cccc3cccc(c23)S1(=O)=O (stereo not drawn) do in these assays?
TRPC4 PAM: inactive; TRPC4 act: inactive; TRPC6 activator: inactive; TRPC6 inh: inactive; TRPC4 inh: inactive

What do the screens show for `OCCNCCSc1ccc(Cl)cc1`?
TRPC4 PAM: inactive; TRPC4 act: 104; TRPC6 activator: inactive; TRPC6 inh: inactive; TRPC4 inh: inactive

Results for CCOC(=O)N1CCN(S(=O)(=O)c2ccc(C)c(C)c2)CC1 ?
TRPC4 PAM: inactive; TRPC4 act: inactive; TRPC6 activator: inactive; TRPC6 inh: inactive; TRPC4 inh: inactive

Results for NC(=O)c1nsc(C(=O)N(Cc2ccco2)C(C(=O)NC2CCCC2)c2ccc(O)cc2)c1N (stereo not drawn) ?
TRPC4 PAM: inactive; TRPC4 act: inactive; TRPC6 activator: inactive; TRPC6 inh: inactive; TRPC4 inh: -5

Screening results from PubChem BioAssay.
